The values below come from ChEMBL document CHEMBL1649415, “Synthesis, physicochemical characterization, and biological activities of new carnosine derivatives stable in human serum as potential neuroprotective agents” (J Med Chem, 2011).

A word on the logD: it is lipophilicity at a set pH, counting ionised and neutral species.

The subject of one data set is Serum. Nature of the data set: Stability of the compound in human serum after 3 hrs. The data set is classed as ADME, cell-free. The gist of the method: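 Compound added from a 10 mM aqueous stock to human serum preheated to 37 °C, giving 0.5 mM final, and incubated at 37 ± 0.5 °C. At intervals, aliquots were deproteinized with an equal volume of acetonitrile/0.1% TFA, centrifuged and filtered. Analysis by RP-HPLC on C18 with methanol/20 mM sodium acetate pH 4.5-5 mM SDS (80/20 to 60/40).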

A short description of data set [1]: Antioxidant activity assessed as 4-hydroxy-trans-2,3-nonenal scavenging activity at 1 mM after 1 hr by HPLC relative to control. Format: functional. The gist of the method: (§1)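 HNE (50 µM final) incubated with compound (1 mM final) in 1 mM phosphate buffer pH 7.4 at 37 °C for up to 24 h. Samples were injected directly onto reverse-phase C18 HPLC to measure remaining HNE. Scavenging % = 100 − (HNE left with scavenger / HNE left in control × 100); mean ± SEM.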

The nature of data set [2]: Antioxidant activity assessed as 4-hydroxy-trans-2,3-nonenal scavenging activity at 1 mM after 24 hrs by HPLC relative to control. The data set is classed as functional. In outline: as §1
A short description of data set [3]: Antioxidant activity against CuSO4-induced LDL oxidation measured per mg og LDL product assessed as propagation rate of the oxidation at 100 uM by antioxidation assay. Format: functional. In outline: (§2)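 Human plasma LDL (EDTA-treated donor plasma, density 1.019-1.063 g/mL fraction by ultracentrifugation, desalted) diluted in 10 mM phosphate buffer pH 7.4 to 50 µg protein/mL. Compound added at 100 µM final, oxidation started with CuSO4 2.5 µM final at 37 °C. Conjugated dienes followed at 234 nm over 6 h. Lag-time change versus control and propagation rate (ε234 = 29500 M-1 cm-1) derived; mean ± SEM.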

The nature of data set [4]: Antioxidant activity against CuSO4-induced LDL oxidation assessed as delta-lag time at 100 uM by antioxidation assay. The data set is classed as functional. The gist of the method:
as §2

Data set [5] can be described thus: Antioxidant activity assessed as 4-hydroxy-trans-2,3-nonenal scavenging activity at 1 mM after 6 hrs by HPLC relative to control. The data set is classed as functional. In outline: as §1
Data set [6] is described as follows: Lipophilicity, log D of the compound by shake-flask technique. Format: physicochemical. The settings on record: octanol/water. The gist of the method: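 Shake-flask at pH 7.4, in phosphate buffer with ionic strength 0.15 M KCl and mutually presaturated n-octanol (4 h). Compound about 0.1 mM in the aqueous phase, shaken about 20 min, then centrifuged. Aqueous concentration measured by UV at 230 nm; at least seven log D determinations per compound.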

The nature of data set [7]: Toxicity in mouse primary hippocampal neuron assessed as adverse effect at 100 uM after 24 hrs. The data set is classed as tissue-based, Hippocampus.
Data set [8] has as its system Neuron. Kind of data set: Cytoprotective effect in mouse primary hippocampal neuron assessed as reduction in 4-hydroxy-trans-2,3-nonenal-induced damage at 100 uM after 24 hrs. Format: functional, Hippocampus. On the set-up: scale not given: the % may be the effect or the level left. In outline:
(§3)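 They were grown 6 days in B-27 neurobasal medium at 37 °C, 5% CO2. Compound (100 µM in medium) was given alone or as pretreatment before HNE 10 µM, for 24 h. Death was scored by trypan blue exclusion against pre-incubation counts; mean ± SEM, n = 4-7, paired t test.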

Data set [9] in a line: Drug level in Wistar rat brain measured per gram of tissue at 20 mg/kg, iv after 3 hrs. The settings on record: read-out: Drug uptake. Further details: dose 20 mg/kg, route intravenous. The data set is classed as ADME, organism-based. The gist of the method:
(§4)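 Male Wistar rats, 200-250 g, given 20 mg/kg i.v. in 0.9% saline; 3 rats per time point, killed at 1.5 or 3 h. Heparinized blood and brain homogenized in equal volume of cold water were deproteinized with acetonitrile/0.1% TFA, centrifuged and filtered. RP-HPLC on C18 with methanol/20 mM sodium acetate pH 4.5-5 mM SDS (70/30), detection 210 and 223 nm; spiked untreated-rat samples used as standards.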

The subject of data set [10] is Neuron. Kind of data set: Cytoprotective effect in mouse primary hippocampal neuron assessed as reduction in 4-hydroxy-trans-2,3-nonenal-induced neuronal disruption at 100 uM after 24 hrs. The data set is classed as functional, tissue-based. The settings on record: Hippocampus. In outline: as §3
A short description of data set [11]: Drug level in Wistar rat brain measured per gram of tissue at 20 mg/kg, iv after 1.5 hrs. The data set is classed as ADME, organism-based. On the set-up: dose 20 mg/kg, route intravenous. The settings on record: read-out: Drug uptake. The gist of the method:
as §4

Data set [12] can be described thus: Drug level in Wistar rat blood at 20 mg/kg, iv after 1.5 hrs. The data set is classed as ADME, organism-based. Further details: dose 20 mg/kg, route intravenous. Particulars: whole blood, read-out: Drug uptake. In outline:
as §4

Active and inactive are the calls of the source. No cut-off for these calls is given here.

Consider `CCCCOc1ccc(CNC(=O)[C@H](Cc2c[nH]cn2)NC(=O)CCN)cc1.O=C(O)C(F)(F)F`, for which, in the data set with Serum, the Stability entry is given as “Stable”. Further, the Activity in [1] came to 8.8%; in data set [2], 80.7%; in data set [3], 10 nmol/min; in data set [5], 32.6%. In addition, in data set [4], the TIME turned out to be 0.817 h. The logD in data set [6] was -0.13.
As for `NCCC(=O)N[C@@H](Cc1c[nH]cn1)C(=O)NCC1CCCCC1.O=C(O)C(F)(F)F`, the Stability entry in the data set on Serum was “Stable”. In addition, the Activity was determined as 12.8% in [1], 62.5% in [2], 5.6 nmol/min in [3] and 28.2% in data set [5]. Also, the TIME in data set [4] is 1.42 h. The logD in data set [6] was -0.94.
In the case of `CCNC(=O)[C@H](Cc1c[nH]cn1)NC(=O)CCN.O=C(O)C(F)(F)F`, in the data set on Serum, the Stability result is reported as “Stable”. The Activity was found to be 8.4% in [1], 70.9% in data set [2], 7 nmol/min in [3] and 32.9% in data set [5]. The TIME in [4] worked out at 1.13 h.
Regarding `NCCC(=O)N[C@@H](Cc1c[nH]cn1)C(=O)NCc1ccccc1.O=C(O)C(F)(F)F`, the Stability result with Serum is “Stable”. In addition, the Activity stood at 7.2% in [1], 72.8% in [2], 5.2 nmol/min in data set [3] and 29.3% in data set [5]. Also, the TIME in [4] came to 1.42 h. This compound also displayed a logD in data set [6] of -1.76.
On to `CCCCCCCCNC(=O)[C@H](Cc1c[nH]cn1)NC(=O)CCN.O=C(O)C(F)(F)F`, for which the Stability result with Serum was “Stable”. The Activity in data set [1] is 12.8%; in data set [2] it was 86.7%; in data set [3] it was 11.8 nmol/min; in [5], 49.7%. Further, the TIME in [4] came to 0.717 h. Further, the logD in data set [6] is -0.23.
Turning to `NCCC(=O)N[C@@H](Cc1cnc[nH]1)C(=O)O` [CARNOSINE], the Stability entry in the data set on Serum is reported as “Stable”. For the same compound, the Activity result in data set [7] is “Non-toxic”.
For `CCCCCCNC(=O)[C@H](Cc1c[nH]cn1)NC(=O)CCN.O=C(O)C(F)(F)F`, in the data set on Serum, the Stability result is listed as “Stable”. Also, the Activity in [1] turned out to be 12%; in [2], 75.9%; in data set [3] it was 6.7 nmol/min; in data set [5] it was 35.4%. The TIME in data set [4] worked out at 1.32 h. For the same compound, in data set [6], the logD is -0.88.
With `NCCC(=O)N[C@@H](Cc1c[nH]cn1)C(=O)O` [CARNOSINE], the Activity was 20.4% in [1]; 88.8% in data set [2]; 5.8 nmol/min in data set [3]; 6% with Neuron [8]; 59.6% in data set [5]. Moreover, the TIME in data set [4] was 1.12 h.
Consider `CNC(=O)[C@H](Cc1c[nH]cn1)NC(=O)CCN.O=C(O)C(F)(F)F`, for which, in the data set on Serum, the Stability result is “Stable”. In addition, the Activity amounted to 8% in data set [1], 75.4% in data set [2], 6.8 nmol/min in data set [3] and 35.2% in data set [5]. Moreover, the TIME in data set [4] amounted to 1.25 h.
For `CCCCNC(=O)[C@H](Cc1c[nH]cn1)NC(=O)CCN.O=C(O)C(F)(F)F`, the Stability entry with Serum was “Stable”. The Activity was determined as 12.5% in data set [1], 75.2% in data set [2], 5.7 nmol/min in data set [3] and 36.2% in [5]. Besides, the TIME in data set [4] is 1.37 h. In data set [6], this compound registered a logD of -2.01.
In the case of `CCOC[C@H](Cc1c[nH]cn1)NC(=O)CCN.O=C(O)C(F)(F)F`, in the data set on Serum, the Stability entry is “Stable”. Moreover, the Activity in data set [1] came out at 17.9%; in data set [2], 86.2%; in [3], 12.2 nmol/min; in data set [5], 60.7%. Also, the TIME in data set [4] was -0.0667 h. The compound further returned a logD in [6] of -2.17.
For the compound `NCCC(=O)N[C@@H](Cc1c[nH]cn1)C(N)=O.O=C(O)C(F)(F)F`, the Stability result in the data set with Serum is on record as “Stable”. Further, the Activity in data set [1] is 10.2%; in data set [2] it was 77.7%; in data set [3], 7.7 nmol/min; in [5], 31.6%. Moreover, the TIME in data set [4] was 1.07 h.
Turning to `CCCCCCCCCCCCNC(=O)[C@H](Cc1c[nH]cn1)NC(=O)CCN.O=C(O)C(F)(F)F`, the Stability result with Serum is given as “Stable”. The Activity in data set [3] was determined as 14.5 nmol/min. For the same compound, the TIME in data set [4] was -0.05 h. Also, the log distribution coefficient (logD) in [6] was 0.93.
On to `CCCNC(=O)[C@H](Cc1c[nH]cn1)NC(=O)CCN.O=C(O)C(F)(F)F`, for which the concentration at 3 h in data set [9] is 1100 ng/g. Also, the Stability result in the data set on Serum is listed as “Stable”. Further, the Activity in data set [1] is 12.5%; in [2] it was 81%; in data set [3], 7.7 nmol/min; in the data set on Neuron [8] it was 40%; in data set [7], “Non-toxic”; in data set [5], 42.7%. For the same compound, the TIME in data set [4] is 1.13 h. Besides, the outcome in the data set with Neuron [10] was Active. Further, the concentration at 1.5 h in [11] was 600 ng/g; in [12], 0.26 µg/mL. Also, in data set [6], the logD was -2.72.
For the compound `CCCCCCCCCCNC(=O)[C@H](Cc1c[nH]cn1)NC(=O)CCN.O=C(O)C(F)(F)F`, in the data set on Serum, the Stability entry is recorded as “Stable”. Moreover, the Activity in [3] turned out to be 21 nmol/min. Further, the TIME in data set [4] came to 0.15 h. This compound also yielded a logD in data set [6] of 0.85.
